pIC50: −log10 of the molar value.
What was measured:
Trypanosoma cruzi [1] = experiment: Inhibitory concentration against Trypanosoma cruzi (epimastigotes); type: functional, organism-based
In short: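 Epimastigote growth inhibition; IC50 values are the means of three experiments.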

Trypanosoma cruzi [2] = experiment: Inhibitory concentration against Trypanosoma cruzi (amastigotes); type: functional, organism-based
Trypanosoma cruzi [3] = experiment: Maximum inhibitory activity against Trypanosoma cruzi (amastigotes); type: functional
Trypanosoma cruzi [4] = experiment: Maximum inhibitory activity against Trypanosoma cruzi (amastigotes)

Row | Structure (SMILES) | pIC50 (Trypanosoma cruzi [1]) | pIC50 (Trypanosoma cruzi [2]; Trypanosoma cruzi) | pIC50 (Trypanosoma cruzi [2]) | Inhibition (Trypanosoma cruzi [3]) | Inhibition (Trypanosoma cruzi [4])
1 | CCCCCCCCC(P(=O)(OCC)OCC)P(=O)(OCC)OCC | < 4.30 | < 4.30 |  |  | 
2 | CCCCC(P(=O)(O)O)P(=O)(O)O | < 4.15 | < 4.15 |  |  | 
3 | CCC(P(=O)(O)O)P(=O)(O)O | < 4.00 | < 4.00 |  | 21% | 
4 | CCCC(P(=O)(O)O)P(=O)(O)O | < 4.00 | < 4.05 |  | 28% | 
5 | CCCCC(P(=O)(OCC)OCC)P(=O)(OCC)OCC | < 4.15 | < 4.30 |  |  | 
6 | CCCCCCCCCC(P(=O)(OCC)OCC)P(=O)(OCC)OCC | < 4.30 |  |  |  | 
7 | CCCC(O)(P(=O)(O)O)P(=O)(O)O | < 4.15 |  |  |  | 
8 | CCCCCC(P(=O)(OCC)OCC)P(=O)(OCC)OCC | < 4.30 |  |  |  | 
9 | CCCC(P(=O)(OCC)OCC)P(=O)(OCC)OCC | < 4.15 | < 4.15 |  | 27% | 
10 | CCOP(=O)(OCC)C(CC)P(=O)(OCC)OCC |  | < 4.15 |  |  | 
11 | CCCCCC(P(=O)(O)O)P(=O)(O)O | < 4.15 |  |  |  | 

More lines, main results first:

Row | pIC50 (Trypanosoma cruzi [1]) | pIC50 (Trypanosoma cruzi [2]; Trypanosoma cruzi) | pIC50 (Trypanosoma cruzi [2]) | Structure (SMILES) | Inhibition (Trypanosoma cruzi [3]) | Inhibition (Trypanosoma cruzi [4])
12 | < 4.30 |  |  | CCCCCCCC(P(=O)(OCC)OCC)P(=O)(OCC)OCC |  | 
13 |  | < 4.15 |  | CCCCCCCCCCCCCC(O)(P(=O)(O)O)P(=O)(O)O | 10% | 
14 | < 4.15 |  |  | CCCCCCCCC(P(=O)(O)O)P(=O)(O)O |  | 
15 | < 4.15 |  |  | CCCCCCCCCC(P(=O)(O)O)P(=O)(O)O |  | 
16 |  |  | 4.74 | CCCCCCC(O)(P(=O)(O)O)P(=O)(O)O |  | 
17 | < 4.30 |  |  | CCCCCCC(P(=O)(OCC)OCC)P(=O)(OCC)OCC |  | 
18 | < 4.15 | < 4.15 |  | CCCCCC(O)(P(=O)(O)O)P(=O)(O)O |  | 34%
19 | < 4.15 |  |  | CCCCCCCCC(O)(P(=O)(O)O)P(=O)(O)O |  | 
20 | < 4.15 | < 4.15 |  | CCCCCCCC(P(=O)(O)O)P(=O)(O)O | 49% | 
21 | < 4.15 | < 4.15 |  | CCCCCCCC(O)(P(=O)(O)O)P(=O)(O)O |  | 41%
22 | < 4.15 | < 4.15 |  | CCCCCCC(P(=O)(O)O)P(=O)(O)O | 47% | 
23 | < 4.15 |  |  | CCCCCCCCCC(O)(P(=O)(O)O)P(=O)(O)O |  | 

Source: ChEMBL document CHEMBL1136233, “Bisphosphonates derived from fatty acids are potent inhibitors of Trypanosoma cruzi farnesyl pyrophosphate synthase” (Bioorg Med Chem Lett, 2003)
